In ChEMBL document CHEMBL3352584, “Novel DNA gyrase inhibiting spiropyrimidinetriones with a benzisoxazole scaffold: SAR and in vivo characterization” (J Med Chem, 2014):
pIC50: −log10 of the molar value. ≈ marks a conversion by molar mass, not a printed value.

How the values were obtained:
[1] = Solubility of the compound; assay type: physicochemical
[2] = Cmax in Wistar Hannover rat at 750 mg/kg, po dosed once daily for 14 days measured on day 14; assay type: ADME, organism-based; design: dose 750 mg/kg, route oral; conditions: in vivo
In short: (§1)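 Wistar Hannover rats, 2 males and 2 females per dose, dosed orally once daily for 14 days at 250, 500 or 750 mg/kg/day. Vehicle was 0.2 M meglumine/20% hydroxypropyl-β-cyclodextrin. Blood was sampled on day 14 and exposure measured in blood. Animals were killed after sampling without necropsy.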

Staphylococcus aureus [3] = assay: Antimicrobial activity against methicillin-sensitive Staphylococcus aureus by broth microdilution method; assay type: functional
In short: (§2)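 Broth microdilution following CLSI guidelines. Values under 12.5 μM are averages of three or more replicates.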

Staphylococcus aureus [4] = assay: Antimicrobial activity against methicillin-sensitive Staphylococcus aureus ARC516 infected in immunosupressed mouse assessed as reduction in CFU at AUC of 120 ug.hr/mL compound administered as single ip dose starting 2 hrs after infection relative to untreated control; assay type: functional
In short: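 Mice were made neutropenic with IP cyclophosphamide, 150 mg/kg at day −4 and 100 mg/kg at day −1. CD-1 thighs were then infected with mid-log S. aureus ARC516 (target 5 × 10⁵ CFU). Groups of five received IP compound in DMA:TEG:saline 40/40/20%, starting 2 h post-infection, alongside vehicle controls. At 24 h after treatment start, thigh homogenates were plated on tryptic soy agar (37 °C, overnight) for CFU/g.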

[5] = Clearance in mouse at 3 mg/kg, iv or at 10 mg/kg, po by LC-MS/MS method; assay type: ADME, organism-based; conditions: in vivo
In short: (§3)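 Male mice (CD-1) or male Wistar Hannover rats, three per experiment, given a 15 min iv infusion at 3 mg/kg or oral dosing at 10 mg/kg. Vehicle was DMA:TEG:saline 40/40/20 for mice and meglumine/cyclodextrin for rats. Serial jugular blood was taken over 0–24 h, plasma analysed by LC-MS/MS, and a noncompartmental analysis used. Mean values are given.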

Staphylococcus aureus [6] = assay: Antimicrobial activity against Staphylococcus aureus 2375 harboring GyrA S84L mutant, GyrB R144A mutant and ParC S80Y/E84G/V693M mutant and ParE N141S mutant by broth microdilution method; assay type: functional
[7] = AUC in Wistar Hannover rat at 750 mg/kg, po dosed once daily for 14 days measured on day 14; assay type: ADME, organism-based; design: dose 750 mg/kg, route oral; conditions: plasma; in short: as §1
Staphylococcus aureus [8] = assay: Antimicrobial activity against methicillin-resistant and quinolone-resistant Staphylococcus aureus by broth microdilution method; assay type: functional; in short: as §2
Streptococcus pneumoniae [9] = assay: Antimicrobial activity against wild-type Streptococcus pneumoniae 548 by broth microdilution method; assay type: functional; in short: as §2
Staphylococcus aureus [10] = assay: Antimicrobial activity against Staphylococcus aureus 2792 harboring wild-type GyrA and GyrB R144A mutant by broth microdilution method; assay type: functional
Escherichia coli [11] = assay: Antimicrobial activity against tolC-deficient Escherichia coli by broth microdilution method; assay type: functional; in short: as §2
[12] = Cmax in Wistar Hannover rat at 250 mg/kg, po dosed once daily for 14 days measured on day 14; assay type: ADME, organism-based; design: dose 250 mg/kg, route oral; conditions: in vivo; in short: as §1
Rattus norvegicus [13] = assay: Toxicity in Wistar Hannover rat at 1000 mg/kg, po administered as single dose; assay type: organism-based; design: dose 1000 mg/kg, route oral; conditions: in vivo
In short: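 Single-dose oral phase in groups of three male Wistar Hannover rats, at doses up to 1000 mg/kg. Vehicle was 0.2 M meglumine/20% hydroxypropyl-β-cyclodextrin.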

Rattus norvegicus [14] = assay: fAUC in Wistar Hannover rat at 500 mg/kg, po dosed once daily for 14 days measured on day 14; assay type: ADME, organism-based; design: dose 500 mg/kg, route oral; conditions: in vivo, 336 h
Haemophilus influenzae = assay: Antimicrobial activity against Haemophilus influenzae by broth microdilution method; assay type: functional; in short: as §2
Staphylococcus aureus [15] = assay: Antimicrobial activity against methicillin-sensitive Staphylococcus aureus ARC516 infected in immunosupressed mouse administered as single ip dose starting 2 hrs after infection; assay type: functional, organism-based
[16] = Toxicity in po dosed Wistar Hannover rat administered administered once daily for 14 days; assay type: organism-based; conditions: in vivo
In short: (§4)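 Repeat-dose oral study in Wistar Hannover rats, three males and three females per group, dosed once daily for 14 days at 0, 250, 500 or 750 mg/kg/day and necropsied on day 15. Endpoints were clinical signs, body weight, food intake, temperature, hematology, plasma chemistry, toxicokinetics, and gross and microscopic pathology.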

Staphylococcus aureus [17] = assay: Antimicrobial activity against methicillin-sensitive Staphylococcus aureus ARC516 infected in immunocompetant mouse assessed as reduction in CFU at free AUC of 13 ug.hr/mL compound administered as single ip dose starting 2 hrs after infection relative to untreated control; assay type: functional
In short: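 CD-1 mouse thighs were infected with mid-log S. aureus ARC516 at a target inoculum of 5 × 10⁵ CFU. Groups of five received IP compound in DMA:TEG:saline 40/40/20%, starting 2 h post-infection; a vehicle group served as control. Mice were killed 24 h after treatment start, and thigh homogenates were plated on tryptic soy agar (37 °C, overnight) for CFU/g. Free exposure was corrected for mouse plasma protein binding.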

[18] = AUC in Wistar Hannover rat at 500 mg/kg, po dosed once daily for 14 days measured on day 14; assay type: ADME, organism-based; design: dose 500 mg/kg, route oral; conditions: plasma; in short: as §1
Staphylococcus aureus [19] = assay: Antimicrobial activity against methicillin-sensitive Staphylococcus aureus ARC516 infected in mouse at 3 to 100 mg/kg/day, ip starting 2 hrs after infection; assay type: functional, organism-based
In short: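 CD-1 mouse thighs infected with mid-log S. aureus ARC516 at a target inoculum of 5 × 10⁵ CFU. Groups of five received ip compound in DMA:TEG:saline 40/40/20, either q24h or q6h, from 2 h post-infection. Mice were killed 24 h after treatment start and thigh homogenates plated on tryptic soy agar (37 °C overnight) for CFU/g. Neutropenia was induced with ip cyclophosphamide, 150 mg/kg on day −4 and 100 mg/kg on day −1.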

Rattus norvegicus [20] = assay: Toxicity in Wistar Hannover rat at 250 to 500 mg/kg, po administered once daily for 14 days; assay type: organism-based; design: dose 250-500 mg/kg, route oral; conditions: in vivo, 336 h; in short: as §4
Streptococcus pneumoniae [21] = assay: Antimicrobial activity against Streptococcus pneumoniae by broth microdilution method; assay type: functional; in short: as §2
Rattus norvegicus [22] = assay: fCmax in Wistar Hannover rat at 500 mg/kg, po dosed once daily for 14 days measured on day 14; assay type: ADME, organism-based; design: dose 500 mg/kg, route oral; conditions: in vivo, 336 h
DNA gyrase = DNA gyrase (Escherichia coli, UniProt P0AES4+P0AES6); assay: Inhibition of Escherichia coli DNA gyrase using fluorescence-tagged DNA by fluorescenct polarization assay; assay type: protein-complex assay
In short: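 E. coli DNA gyrase supercoiling assay. The read-out was differential binding of a fluorescence-tagged DNA to relaxed versus supercoiled DNA, giving IC50.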

[23] = Fraction unbound in mouse plasma at 10 uM after 16 hrs by LC-MS/MS analysis; assay type: ADME, cell-free
In short: (§5)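 Compound at 10 μM in human, rat or mouse plasma, equilibrium dialysis against buffer at 37 °C for 16 h. Buffer and plasma concentrations measured by LC-MS/MS, and the free fraction taken from their ratio.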

[24] = Fraction unbound in human plasma at 10 uM after 16 hrs by LC-MS/MS analysis; assay type: ADME, cell-free; in short: as §5
[25] = Fraction unbound in rat plasma at 10 uM after 16 hrs by LC-MS/MS analysis; assay type: ADME, cell-free; in short: as §5
[26] = Clearance in rat at 3 mg/kg, iv or at 10 mg/kg, po by LC-MS/MS method; assay type: ADME, organism-based; conditions: in vivo; in short: as §3
Streptococcus pneumoniae [27] = assay: Antimicrobial activity against Streptococcus pneumoniae 2485 harboring GyrA S81F mutant, GyrB D160E/T329A mutant and ParC S79F mutant by broth microdilution method; assay type: functional
Escherichia coli [28] = assay: Antimicrobial activity against Escherichia coli by broth microdilution method; assay type: functional; in short: as §2

## Cc1noc2c(F)c3c(cc12)CC1(C(=O)NC(=O)NC1=O)[C@H]1[C@H](C)O[C@H](C)CN31
[1]
  solubility: > 1000 µM
[2]
  Cmax: 487 µM
Staphylococcus aureus [3]
  MIC: 1 µM (≈ 0.402 µg/mL)
Staphylococcus aureus [4]
  fold change (FC): 3
[5]
  clearance: 38 mL/min/kg
Staphylococcus aureus [6]
  MIC: 0.5 µg/mL (≈ 1.24 µM)
[7]
  AUC at 336 h: 4600 µM·h
Staphylococcus aureus [8]
  MIC: 2 µM (≈ 0.805 µg/mL)
Streptococcus pneumoniae [9]
  MIC: 4 µg/mL (≈ 9.94 µM)
Staphylococcus aureus [10]
  MIC: 0.5 µg/mL (≈ 1.24 µM)
Escherichia coli [11]
  MIC: ≤ 0.2 µM
[12]
  Cmax: 290 µM
Rattus norvegicus [13]
  Activity: Toxic
Rattus norvegicus [14]
  fAUC: 700 µmol·h/L
Haemophilus influenzae
  MIC: 1 µM (≈ 0.402 µg/mL)
Staphylococcus aureus [15]
  Activity: Dose-dependent effect
[16]
  NOAEL at 336 h: 500 mg/kg
Staphylococcus aureus [17]
  fold change (FC): 3
[18]
  AUC at 336 h: 4400 µM·h
Staphylococcus aureus [19]
  Activity: Dose-dependent effect
Rattus norvegicus [20]
  Activity: Non-toxic
Streptococcus pneumoniae [21]
  MIC: 8.8 µM (≈ 3.54 µg/mL)
Rattus norvegicus [22]
  fCmax: 70 µmol/L
DNA gyrase
  pIC50: 6.54
[23]
  fraction unbound at 16 h, 10 µM: 0.19
[24]
  fraction unbound at 16 h, 10 µM: 0.094
[25]
  fraction unbound at 16 h, 10 µM: 0.16
[26]
  clearance: 32 mL/min/kg
Streptococcus pneumoniae [27]
  MIC: 2 µg/mL (≈ 4.97 µM)
Escherichia coli [28]
  MIC: 45 µM (≈ 18.1 µg/mL)
